Measurements taken from ChEMBL document CHEMBL1155278, “3,4-Diaryl-isoxazoles and -imidazoles as potent dual inhibitors of p38alpha mitogen activated protein kinase and casein kinase 1delta” (J Med Chem, 2009).

What was measured:
[1] = target: Mitogen-activated protein kinase 9 (Homo sapiens) (UniProt P45984); assay: Inhibition of JNK2 at 0.1 uM by Cherenkov counting in presence of 20 uM ATP
In short: (§1)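 Single-concentration selectivity screen at 0.1 μM against a panel of 76 protein kinases. Each kinase was run at an ATP level approximating its Km for ATP. Output is mean residual activity as % of the control assay without compound, n = 3 ± SD.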

[2] = target: Myosin light chain kinase, smooth muscle (Homo sapiens) (UniProt Q15746); assay: Inhibition of smooth muscle MLCK assessed as residual activity at 0.1 uM by Cherenkov counting relative to control in presence of 50 uM ATP
In short: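 Single-concentration screen at 0.1 μM in a 76-kinase panel. ATP for each kinase was set near its Km for ATP. Residual activity is given as a percentage of control assays without compound, mean of n = 3 ± SD.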

[3] = target: Serine/threonine-protein kinase Chk2 (Homo sapiens) (UniProt O96017); assay: Inhibition of CHK2 assessed as residual activity at 0.1 uM by Cherenkov counting relative to control in presence of 20 uM ATP
Sequence of Serine/threonine-protein kinase Chk2 (Homo sapiens) (O96017 whole entry): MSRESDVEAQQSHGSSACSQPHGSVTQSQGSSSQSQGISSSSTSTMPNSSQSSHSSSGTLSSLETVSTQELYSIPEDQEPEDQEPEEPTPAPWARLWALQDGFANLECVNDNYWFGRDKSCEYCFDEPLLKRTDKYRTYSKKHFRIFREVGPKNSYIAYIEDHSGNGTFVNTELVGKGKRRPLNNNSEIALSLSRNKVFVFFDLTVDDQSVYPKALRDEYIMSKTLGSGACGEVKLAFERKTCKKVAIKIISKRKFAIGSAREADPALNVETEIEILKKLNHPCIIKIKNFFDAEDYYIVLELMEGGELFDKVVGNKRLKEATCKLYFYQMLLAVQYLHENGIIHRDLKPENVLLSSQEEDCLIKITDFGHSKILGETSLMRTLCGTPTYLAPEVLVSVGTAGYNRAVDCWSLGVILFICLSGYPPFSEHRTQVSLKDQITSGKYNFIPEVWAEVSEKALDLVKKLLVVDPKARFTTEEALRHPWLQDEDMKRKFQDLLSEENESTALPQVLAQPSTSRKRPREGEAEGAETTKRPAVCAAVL
In short: (§2)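 Single-concentration screen at 0.1 µM across a panel of 76 protein kinases. Each kinase was run at an ATP concentration approximating its ATP Km. Results are % mean residual activity versus control assays without compound (n = 3 ± SD).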

[4] = target: Dual specificity tyrosine-phosphorylation-regulated kinase 1A (Homo sapiens) (UniProt Q13627); assay: Inhibition of DYRK1A assessed as residual activity at 0.1 uM by Cherenkov counting relative to control in presence of 50 uM ATP; in short: as §2
[5] = target: Serine/threonine-protein kinase PAK 4 (Homo sapiens) (UniProt O96013); assay: Inhibition of PAK4 assessed as residual activity at 0.1 uM by Cherenkov counting relative to control in presence of 5 uM ATP; in short: as §1
Sequence of Serine/threonine-protein kinase PAK 4 (Homo sapiens) (O96013 whole entry, looked up): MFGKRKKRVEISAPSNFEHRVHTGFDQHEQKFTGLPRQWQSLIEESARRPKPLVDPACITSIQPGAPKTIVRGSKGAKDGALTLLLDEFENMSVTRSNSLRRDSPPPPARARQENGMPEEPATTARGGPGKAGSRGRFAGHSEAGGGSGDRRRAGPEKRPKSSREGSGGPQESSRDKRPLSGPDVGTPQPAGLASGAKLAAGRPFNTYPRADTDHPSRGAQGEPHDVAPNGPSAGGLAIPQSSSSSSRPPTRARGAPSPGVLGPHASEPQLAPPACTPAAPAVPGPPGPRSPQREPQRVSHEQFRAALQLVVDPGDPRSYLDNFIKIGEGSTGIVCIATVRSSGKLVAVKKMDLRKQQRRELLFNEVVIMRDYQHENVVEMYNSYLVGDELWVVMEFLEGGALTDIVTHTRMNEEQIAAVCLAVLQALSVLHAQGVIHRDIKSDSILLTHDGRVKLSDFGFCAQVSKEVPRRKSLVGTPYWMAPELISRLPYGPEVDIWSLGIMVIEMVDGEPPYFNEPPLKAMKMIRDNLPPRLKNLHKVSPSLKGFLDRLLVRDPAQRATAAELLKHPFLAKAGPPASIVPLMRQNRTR

[6] = target: Serine/threonine-protein kinase PAK 5 (Homo sapiens) (UniProt Q9P286); assay: Inhibition of PAK5 assessed as residual activity at 0.1 uM by Cherenkov counting relative to control in presence of 20 uM ATP; in short: as §1
Sequence of Serine/threonine-protein kinase PAK 5 (Homo sapiens) (Q9P286 whole entry, looked up): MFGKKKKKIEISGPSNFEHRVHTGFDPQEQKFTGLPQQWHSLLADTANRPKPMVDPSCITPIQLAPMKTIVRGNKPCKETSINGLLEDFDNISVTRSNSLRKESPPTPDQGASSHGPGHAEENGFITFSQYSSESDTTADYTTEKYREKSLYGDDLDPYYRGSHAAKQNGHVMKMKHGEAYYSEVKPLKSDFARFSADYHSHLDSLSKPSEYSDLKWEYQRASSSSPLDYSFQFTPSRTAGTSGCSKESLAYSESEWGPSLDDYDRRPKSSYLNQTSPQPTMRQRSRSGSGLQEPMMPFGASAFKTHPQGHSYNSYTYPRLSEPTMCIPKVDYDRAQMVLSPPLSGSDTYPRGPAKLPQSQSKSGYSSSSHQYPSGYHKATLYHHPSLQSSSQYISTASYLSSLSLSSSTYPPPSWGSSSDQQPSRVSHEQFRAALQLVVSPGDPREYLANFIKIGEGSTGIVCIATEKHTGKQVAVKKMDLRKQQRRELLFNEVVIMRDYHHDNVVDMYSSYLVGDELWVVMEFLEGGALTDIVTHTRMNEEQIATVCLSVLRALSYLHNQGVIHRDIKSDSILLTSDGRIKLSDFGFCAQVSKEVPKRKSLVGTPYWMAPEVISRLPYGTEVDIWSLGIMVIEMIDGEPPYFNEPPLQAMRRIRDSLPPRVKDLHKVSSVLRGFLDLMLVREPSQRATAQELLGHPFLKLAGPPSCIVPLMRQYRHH

[7] = target: Ephrin type-A receptor 2 (Homo sapiens) (UniProt P29317); assay: Inhibition of EPHA2 assessed as residual activity at 0.1 uM by Cherenkov counting relative to control in presence of 50 uM ATP; in short: as §2
[8] = target: Ribosomal protein S6 kinase alpha-3 (Homo sapiens) (UniProt P51812); assay: Inhibition of RSK2 assessed as residual activity at 10 uM by Cherenkov counting relative to control in presence of 50 uM ATP
Sequence of Ribosomal protein S6 kinase alpha-3 (Homo sapiens) (P51812 whole entry): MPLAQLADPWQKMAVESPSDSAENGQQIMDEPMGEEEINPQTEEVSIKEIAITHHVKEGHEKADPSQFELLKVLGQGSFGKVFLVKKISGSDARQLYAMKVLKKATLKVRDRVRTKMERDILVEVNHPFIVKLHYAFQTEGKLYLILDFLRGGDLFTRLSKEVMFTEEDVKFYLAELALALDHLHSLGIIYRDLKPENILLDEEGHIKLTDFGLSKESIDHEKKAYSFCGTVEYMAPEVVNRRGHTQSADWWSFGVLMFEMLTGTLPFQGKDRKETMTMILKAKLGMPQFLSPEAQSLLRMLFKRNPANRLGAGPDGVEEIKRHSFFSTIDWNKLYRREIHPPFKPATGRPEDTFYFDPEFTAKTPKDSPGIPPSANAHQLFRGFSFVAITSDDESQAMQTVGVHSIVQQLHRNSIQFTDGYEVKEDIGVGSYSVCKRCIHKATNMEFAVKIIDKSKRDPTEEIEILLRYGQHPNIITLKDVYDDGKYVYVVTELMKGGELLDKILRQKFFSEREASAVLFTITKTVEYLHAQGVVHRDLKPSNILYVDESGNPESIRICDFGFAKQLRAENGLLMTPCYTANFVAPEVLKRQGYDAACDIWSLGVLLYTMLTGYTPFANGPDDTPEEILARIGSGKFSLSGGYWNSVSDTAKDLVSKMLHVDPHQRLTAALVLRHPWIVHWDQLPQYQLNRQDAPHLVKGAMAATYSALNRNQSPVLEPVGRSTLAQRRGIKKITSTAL
In short: (§3)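 Single-concentration profiling at 10 μM in a 78-kinase panel. Kinase activity is expressed as a percentage of control assays run without compound.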

[9] = Inhibition of PKA assessed as residual activity at 10 uM by Cherenkov counting relative to control in presence of 20 uM ATP; in short: as §3
[10] = target: MAP kinase-interacting serine/threonine-protein kinase 2 (Homo sapiens) (UniProt Q9HBH9); assay: Inhibition of MNK2 assessed as residual activity at 10 uM by Cherenkov counting relative to control in presence of 50 uM ATP
Sequence of MAP kinase-interacting serine/threonine-protein kinase 2 (Homo sapiens) (Q9HBH9 whole entry, looked up): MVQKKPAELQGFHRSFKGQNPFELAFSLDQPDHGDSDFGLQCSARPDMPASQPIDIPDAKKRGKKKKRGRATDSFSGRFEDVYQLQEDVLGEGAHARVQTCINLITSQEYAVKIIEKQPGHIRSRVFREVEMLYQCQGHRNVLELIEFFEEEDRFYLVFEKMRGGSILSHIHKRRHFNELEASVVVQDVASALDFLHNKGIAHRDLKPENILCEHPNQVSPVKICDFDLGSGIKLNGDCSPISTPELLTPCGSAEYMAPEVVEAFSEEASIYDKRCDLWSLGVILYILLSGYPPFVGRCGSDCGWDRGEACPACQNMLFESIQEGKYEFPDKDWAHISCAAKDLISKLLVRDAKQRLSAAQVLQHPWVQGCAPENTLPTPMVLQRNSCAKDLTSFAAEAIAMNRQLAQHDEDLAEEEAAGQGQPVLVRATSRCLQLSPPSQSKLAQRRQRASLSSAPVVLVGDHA

[11] = target: MAP kinase-activated protein kinase 3 (Homo sapiens) (UniProt Q16644); assay: Inhibition of MAPKAPK3 assessed as residual activity at 10 uM by Cherenkov counting relative to control
Sequence of MAP kinase-activated protein kinase 3 (Homo sapiens) (Q16644 whole entry, looked up): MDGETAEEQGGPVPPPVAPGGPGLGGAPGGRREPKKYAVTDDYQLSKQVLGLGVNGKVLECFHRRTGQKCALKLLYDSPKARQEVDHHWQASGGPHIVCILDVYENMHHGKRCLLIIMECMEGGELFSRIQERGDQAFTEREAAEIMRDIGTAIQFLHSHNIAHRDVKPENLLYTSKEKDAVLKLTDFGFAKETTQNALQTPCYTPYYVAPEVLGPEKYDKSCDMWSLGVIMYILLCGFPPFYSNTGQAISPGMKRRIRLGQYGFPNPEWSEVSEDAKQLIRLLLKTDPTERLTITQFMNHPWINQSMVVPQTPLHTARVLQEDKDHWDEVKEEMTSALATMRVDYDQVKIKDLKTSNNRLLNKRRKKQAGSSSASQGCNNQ

[12] = Inhibition of AMPK assessed as residual activity at 10 uM by Cherenkov counting relative to control in presence of 50 uM ATP
In short: (§4)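 Single-point profiling at 10 µM in a panel of 78 protein kinases. Kinase activity is expressed as a percentage relative to control assays without compound.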

[13] = target: Maternal embryonic leucine zipper kinase (Homo sapiens) (UniProt Q14680); assay: Inhibition of MELK assessed as residual activity at 10 uM by Cherenkov counting relative to control in presence of 50 uM ATP
Sequence of Maternal embryonic leucine zipper kinase (Homo sapiens) (Q14680 whole entry, looked up): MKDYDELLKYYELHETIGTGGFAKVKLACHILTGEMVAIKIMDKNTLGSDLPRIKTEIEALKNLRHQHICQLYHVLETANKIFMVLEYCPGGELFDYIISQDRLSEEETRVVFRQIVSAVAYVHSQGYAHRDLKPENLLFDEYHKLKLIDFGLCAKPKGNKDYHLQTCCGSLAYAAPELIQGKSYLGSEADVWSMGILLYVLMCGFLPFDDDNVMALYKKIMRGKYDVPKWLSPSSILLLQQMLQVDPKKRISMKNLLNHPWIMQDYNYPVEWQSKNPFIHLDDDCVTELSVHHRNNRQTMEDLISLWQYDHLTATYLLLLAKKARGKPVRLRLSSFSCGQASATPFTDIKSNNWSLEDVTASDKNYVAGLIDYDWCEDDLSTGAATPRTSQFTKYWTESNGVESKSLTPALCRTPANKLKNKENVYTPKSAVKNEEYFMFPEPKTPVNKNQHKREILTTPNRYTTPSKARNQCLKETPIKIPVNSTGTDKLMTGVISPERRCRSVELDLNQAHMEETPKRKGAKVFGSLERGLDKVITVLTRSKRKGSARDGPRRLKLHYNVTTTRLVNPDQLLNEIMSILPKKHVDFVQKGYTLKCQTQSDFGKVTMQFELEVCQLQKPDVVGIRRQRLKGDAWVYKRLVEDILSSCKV

[14] = target: Dual specificity tyrosine-phosphorylation-regulated kinase 1A (Homo sapiens) (UniProt Q13627); assay: Inhibition of DYRK1A assessed as residual activity at 10 uM by Cherenkov counting relative to control in presence of 50 uM ATP; in short: as §4
[15] = target: T1, Serine/threonine-protein kinase Nek2 (Homo sapiens) (UniProt P51955); assay: Inhibition of NEK2a assessed as residual activity at 10 uM by Cherenkov counting relative to control in presence of 50 uM ATP
T1 sequence (whole entry): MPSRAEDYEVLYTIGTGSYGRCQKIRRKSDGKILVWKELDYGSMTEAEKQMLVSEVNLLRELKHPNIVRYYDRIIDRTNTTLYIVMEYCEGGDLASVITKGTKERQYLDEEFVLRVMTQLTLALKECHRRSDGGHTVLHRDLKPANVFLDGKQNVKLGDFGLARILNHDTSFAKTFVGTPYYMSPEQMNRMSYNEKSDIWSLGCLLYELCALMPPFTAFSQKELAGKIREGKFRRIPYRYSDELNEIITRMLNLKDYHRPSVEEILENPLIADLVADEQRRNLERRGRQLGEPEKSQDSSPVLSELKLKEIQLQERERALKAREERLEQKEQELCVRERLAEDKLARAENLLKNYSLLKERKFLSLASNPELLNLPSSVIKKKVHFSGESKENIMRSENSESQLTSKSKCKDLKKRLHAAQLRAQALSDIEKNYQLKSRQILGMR

[16] = target: T2, Eukaryotic elongation factor 2 kinase (Homo sapiens) (UniProt O00418); assay: Inhibition of EF2K assessed as residual activity at 10 uM by Cherenkov counting relative to control in presence of 5 uM ATP; in short: as §4
T2 sequence (whole entry): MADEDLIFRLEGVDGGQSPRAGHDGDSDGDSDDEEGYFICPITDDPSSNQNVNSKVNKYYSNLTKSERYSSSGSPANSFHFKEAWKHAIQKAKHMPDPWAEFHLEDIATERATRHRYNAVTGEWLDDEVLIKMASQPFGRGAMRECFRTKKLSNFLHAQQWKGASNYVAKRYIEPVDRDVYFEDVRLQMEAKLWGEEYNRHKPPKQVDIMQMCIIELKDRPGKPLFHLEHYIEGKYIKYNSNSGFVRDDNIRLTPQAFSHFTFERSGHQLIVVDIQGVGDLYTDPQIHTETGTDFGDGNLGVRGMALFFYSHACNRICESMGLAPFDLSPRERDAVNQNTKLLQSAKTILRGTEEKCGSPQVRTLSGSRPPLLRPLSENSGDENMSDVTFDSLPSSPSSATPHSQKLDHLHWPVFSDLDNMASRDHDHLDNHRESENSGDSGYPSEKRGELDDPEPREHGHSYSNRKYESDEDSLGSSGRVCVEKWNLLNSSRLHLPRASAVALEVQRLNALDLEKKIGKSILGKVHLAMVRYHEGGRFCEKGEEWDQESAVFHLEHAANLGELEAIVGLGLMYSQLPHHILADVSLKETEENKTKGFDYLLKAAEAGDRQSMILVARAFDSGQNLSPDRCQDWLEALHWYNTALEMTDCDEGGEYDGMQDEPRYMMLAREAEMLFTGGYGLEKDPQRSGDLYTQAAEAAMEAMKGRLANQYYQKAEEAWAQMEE

Sequence of Mitogen-activated protein kinase 9 (Homo sapiens) (P45984 whole entry, looked up): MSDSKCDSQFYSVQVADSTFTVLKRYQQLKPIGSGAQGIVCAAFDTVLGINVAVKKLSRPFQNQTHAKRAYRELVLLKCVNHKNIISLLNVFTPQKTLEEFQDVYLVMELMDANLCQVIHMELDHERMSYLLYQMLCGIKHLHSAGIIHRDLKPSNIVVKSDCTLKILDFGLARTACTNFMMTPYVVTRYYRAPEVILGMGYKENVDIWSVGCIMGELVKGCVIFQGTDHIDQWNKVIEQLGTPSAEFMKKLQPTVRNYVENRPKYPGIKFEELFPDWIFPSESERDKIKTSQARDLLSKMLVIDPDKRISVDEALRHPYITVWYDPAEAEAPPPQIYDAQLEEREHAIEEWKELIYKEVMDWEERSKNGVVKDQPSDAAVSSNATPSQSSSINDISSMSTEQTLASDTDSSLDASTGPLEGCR

Structure (SMILES)	inhibition [1] [%]	Activity [2] [%]	Activity [3] [%]	Activity [4] [%]	Activity [5] [%]	Activity [6] [%]	Activity [7] [%]	Activity [8] [%]	Activity [9] [%]	Activity [10] [%]	Activity [11] [%]	Activity [12] [%]	Activity [13] [%]	Activity [14] [%]	Activity [15] [%]	Activity [16] [%]
COc1ccc(/C=C/C(=O)Nc2cc(-c3[nH]c(SC)nc3-c3ccc(F)cc3)ccn2)c(OC)c1	69	82	79	78	81	94	97	–	–	–	–	–	–	–	–	–
COc1ccc(/C=C/C(=O)Nc2cc(-c3[nH]c([S+](C)[O-])nc3-c3ccc(F)cc3)ccn2)c(OC)c1 (configuration not stated)	88	93	85	86	98	105	95	–	–	–	–	–	–	–	–	–
CC(C)c1onc(-c2ccc(F)cc2)c1-c1ccncc1	–	–	–	–	–	–	–	113	28	110	104	88	78	100	98	107
CC(C)c1noc(-c2ccc(F)cc2)c1-c1ccncc1	–	–	–	–	–	–	–	120	90	101	113	73	108	95	96	107
